How the values were obtained:
MOLT-4 cells [1] = details: ref 10a; cited from earlier work
human platelets = details: earlier study; ref 10a; cited from earlier work
MOLT-4 cells [2] = assay: MTS cell viability assay in MOLT-4 cells; type: cell-based; details: Homo sapiens, MOLT-4, 48 h, read-out: IC50, cell-killing potency in MOLT-4
RS4;11 cells = assay: MTS cell viability assay in RS4; type: cell-based; details: for IC50: Homo sapiens, RS4-11, 48 h, read-out: IC50, cell-killing potency in RS4;11; for activity loss (IC50 change) after pre-treatment with VHL-032: RS4;11 cells, 48 h, pre-treatment with VHL-032 (10 μM)
BCL-2 [3] = biological target: BCL-2 (Homo sapiens, UniProt P10415+P40337); assay: AlphaScreen displacement binding assay, BCL-2; details: displacement of Biotin-Bim
Chain of BCL-2 (Homo sapiens, UniProt P10415+P40337) (P10415 1-211 limits assumed): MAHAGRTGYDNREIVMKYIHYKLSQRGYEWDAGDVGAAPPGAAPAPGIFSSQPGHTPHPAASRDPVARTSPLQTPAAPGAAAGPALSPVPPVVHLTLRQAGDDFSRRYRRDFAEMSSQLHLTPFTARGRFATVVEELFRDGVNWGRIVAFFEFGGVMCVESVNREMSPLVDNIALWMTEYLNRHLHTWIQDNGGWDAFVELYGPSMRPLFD
Chain of BCL-2 (Homo sapiens, UniProt P10415+P40337) (P40337 whole entry): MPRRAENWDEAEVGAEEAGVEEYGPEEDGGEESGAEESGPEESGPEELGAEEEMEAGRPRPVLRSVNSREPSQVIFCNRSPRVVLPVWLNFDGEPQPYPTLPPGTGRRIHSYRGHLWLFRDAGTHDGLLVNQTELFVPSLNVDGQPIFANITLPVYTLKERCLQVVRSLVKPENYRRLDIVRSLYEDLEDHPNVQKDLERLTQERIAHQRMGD
Chain of BCL-2 (Homo sapiens, UniProt P10415+P40337) (Q15369 whole entry partner): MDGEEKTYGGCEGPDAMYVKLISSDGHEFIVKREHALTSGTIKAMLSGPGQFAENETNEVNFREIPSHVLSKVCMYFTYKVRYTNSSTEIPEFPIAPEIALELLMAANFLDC
Chain of BCL-2 (Homo sapiens, UniProt P10415+P40337) (Q15370 whole entry partner): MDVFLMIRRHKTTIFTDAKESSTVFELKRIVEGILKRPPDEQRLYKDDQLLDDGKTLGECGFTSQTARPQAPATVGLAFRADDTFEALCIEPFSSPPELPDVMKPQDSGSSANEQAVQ
Chain of BCL-2 (Homo sapiens, UniProt P10415+P40337) (Q13617 whole entry partner): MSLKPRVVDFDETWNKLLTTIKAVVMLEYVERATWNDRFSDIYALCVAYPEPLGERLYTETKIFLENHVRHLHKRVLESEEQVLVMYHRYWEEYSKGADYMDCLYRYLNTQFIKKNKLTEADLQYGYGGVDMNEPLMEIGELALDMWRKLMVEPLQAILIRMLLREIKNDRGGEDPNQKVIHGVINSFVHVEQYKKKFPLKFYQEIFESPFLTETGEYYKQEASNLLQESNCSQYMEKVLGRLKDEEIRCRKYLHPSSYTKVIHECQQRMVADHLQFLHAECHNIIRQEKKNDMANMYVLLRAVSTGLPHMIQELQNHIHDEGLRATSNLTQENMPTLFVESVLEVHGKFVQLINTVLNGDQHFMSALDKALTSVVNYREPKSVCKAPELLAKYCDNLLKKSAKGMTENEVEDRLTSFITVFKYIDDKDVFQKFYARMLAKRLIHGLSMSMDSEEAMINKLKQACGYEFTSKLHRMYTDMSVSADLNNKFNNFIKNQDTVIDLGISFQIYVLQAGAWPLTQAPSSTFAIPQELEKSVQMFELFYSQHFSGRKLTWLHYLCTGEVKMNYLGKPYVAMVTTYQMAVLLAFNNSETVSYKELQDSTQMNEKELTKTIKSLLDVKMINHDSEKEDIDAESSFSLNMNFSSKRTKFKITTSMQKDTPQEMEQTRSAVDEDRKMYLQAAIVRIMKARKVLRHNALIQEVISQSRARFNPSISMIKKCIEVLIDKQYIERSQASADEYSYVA

[4] = biological target: {BCL-2:compound:VCB} ternary complexes (Homo sapiens, UniProt P10415+P40337); assay: NanoBRET ternary complex formation with BCL-2 and VCB in live 293T cells; type: cell-based; details: 6 h
Chain of {BCL-2:compound:VCB} ternary complexes (P10415 whole entry): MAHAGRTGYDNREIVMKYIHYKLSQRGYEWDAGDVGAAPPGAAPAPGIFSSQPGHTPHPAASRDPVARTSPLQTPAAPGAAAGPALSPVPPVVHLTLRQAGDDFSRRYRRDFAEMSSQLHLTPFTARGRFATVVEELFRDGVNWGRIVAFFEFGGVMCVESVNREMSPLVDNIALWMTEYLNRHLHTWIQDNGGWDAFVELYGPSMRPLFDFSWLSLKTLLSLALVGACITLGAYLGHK
Chain of {BCL-2:compound:VCB} ternary complexes (P40337 whole entry): as the sequence (P40337 whole entry) above
Chain of {BCL-2:compound:VCB} ternary complexes (Q15370 whole entry partner): as the sequence (Q15370 whole entry partner) above
Chain of {BCL-2:compound:VCB} ternary complexes (Q15369 whole entry partner): as the sequence (Q15369 whole entry partner) above
How it was run: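 HEK 293T cells were transfected with 1 μg HaloTag-VHL, 10 ng HiBit-BCL-2 and 10 ng LgBit. After 24 h, 2×10^4 cells/well were placed in phenol-red-free Opti-MEM with 4% FBS ± HaloTag NanoBRET 618 ligand overnight at 37 °C. Serially diluted test compound was added for 6 h, then Nano-Glo substrate. mBRET ratio calculated. Mean ± s.e.m. of two independent experiments in triplicate.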

BCL-XL [5] = biological target: BCL-XL (Homo sapiens, UniProt P40337+Q07817); assay: AlphaScreen displacement binding assay, BCL-XL; details: displacement of Biotin-Bad
Chain of BCL-XL (Homo sapiens, UniProt P40337+Q07817) (Q07817 1-212 limits assumed): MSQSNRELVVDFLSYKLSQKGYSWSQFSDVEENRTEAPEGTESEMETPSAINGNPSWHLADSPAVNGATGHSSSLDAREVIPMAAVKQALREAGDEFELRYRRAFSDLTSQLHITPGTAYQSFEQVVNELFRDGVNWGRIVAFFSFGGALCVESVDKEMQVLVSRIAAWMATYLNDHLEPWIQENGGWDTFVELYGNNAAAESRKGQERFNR
Chain of BCL-XL (Homo sapiens, UniProt P40337+Q07817) (P40337 whole entry): as the sequence (P40337 whole entry) above
Chain of BCL-XL (Homo sapiens, UniProt P40337+Q07817) (Q15369 whole entry partner): as the sequence (Q15369 whole entry partner) above
Chain of BCL-XL (Homo sapiens, UniProt P40337+Q07817) (Q15370 whole entry partner): as the sequence (Q15370 whole entry partner) above
Chain of BCL-XL (Homo sapiens, UniProt P40337+Q07817) (Q13617 whole entry partner): as the sequence (Q13617 whole entry partner) above
BCL-2:Bim interaction = BCL-2:Bim interaction (Homo sapiens, UniProt P10415); assay: Co-immunoprecipitation of Bim with BCL-2 in RS4; type: cell-based; details: RS4;11 cells, 12 h, immunoprecipitation with BCL-2
Chain of BCL-2:Bim interaction (P10415 whole entry): as the sequence (P10415 whole entry) above
How it was run: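 RS4;11 cells were treated with test compound for 12 h, ±VHL-032. Lysis in IP buffer with protease/phosphatase inhibitors, then 15000 rpm spin. 1 mg lysate was precleared with mouse IgG and protein A/G agarose for 1 h at 4 °C. IP with 2 μg anti-BCL-2 (or IgG) overnight at 4 °C, then beads for 2 h. After three washes, immunoblotted for Bim. Inputs probed for Bim, BCL-2 and β-actin. Two independent experiments.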

BCL-XL with VCB = BCL-XL with VCB (Homo sapiens, UniProt P40337+Q07817); assay: AlphaLISA cell-free ternary complex formation, BCL-XL and VCB; type: biochemical
Chain of BCL-XL with VCB (Q07817 1-212 limits assumed): as the sequence (Q07817 1-212 limits assumed) above
Chain of BCL-XL with VCB (P40337 whole entry): as the sequence (P40337 whole entry) above
Chain of BCL-XL with VCB (Q15370 whole entry partner): as the sequence (Q15370 whole entry partner) above
Chain of BCL-XL with VCB (Q15369 whole entry partner): as the sequence (Q15369 whole entry partner) above
Chain of BCL-XL with VCB (Q13617 whole entry partner): as the sequence (Q13617 whole entry partner) above
How it was run: (§1)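 Recombinant His-tagged BCL-2 or BCL-XL and GST-tagged VHL–elongin B–elongin C–Cul2 (VCB) were each added at 20 nM with a 4× serial dilution of test compound. Buffer: 25 mM HEPES pH 7.5, 100 mM NaCl, 0.1% BSA, 0.005% Tween 20. Incubation 30 min at room temperature, then glutathione donor beads for 15 min and anti-His acceptor beads for 45 min, both in the dark. AlphaLISA luminescence plotted against log concentration.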

BCL-2 with VCB = BCL-2 with VCB (Homo sapiens, UniProt P10415+P40337); assay: AlphaLISA cell-free ternary complex formation, BCL-2 and VCB; type: biochemical
Chain of BCL-2 with VCB (P10415 1-211 limits assumed): as the sequence (P10415 1-211 limits assumed) above
Chain of BCL-2 with VCB (P40337 whole entry): as the sequence (P40337 whole entry) above
Chain of BCL-2 with VCB (Q15370 whole entry partner): as the sequence (Q15370 whole entry partner) above
Chain of BCL-2 with VCB (Q15369 whole entry partner): as the sequence (Q15369 whole entry partner) above
Chain of BCL-2 with VCB (Q13617 whole entry partner): as the sequence (Q13617 whole entry partner) above
How it was run: as §1

MCL-1 = MCL-1 levels in HEK 293T cells by immunoblotting; type: cell-based
How it was run: (§2)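 HEK 293T cells grown in DMEM with 10% FBS and 1% penicillin–streptomycin at 37 °C, 5% CO2, then treated with test compound. Lysates made with protease/phosphatase inhibitors, run on 4–20% Tris-glycine gels and transferred to PVDF. Blocked in 5% milk/TBS-Tween. Primary antibodies overnight at 4 °C, HRP secondary, ECL detection. Cleaved PARP probed as apoptosis marker.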

NCI-H211 cells = assay: Cell viability assay in NCI-H211 cells; type: cell-based; details: BCL-2/BCL-XL dual-dependent cells
How it was run: (§3)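 Cells were seeded at 50,000/well in complete medium and dosed 30 min later at nine concentrations in triplicate. Viability was read by MTS after 48 h. Percentage viability was fitted by non-linear regression.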

MOLT-4 cells [6] = assay: Apoptosis induction in MOLT-4 cells; type: cell-based, human; details: caspase-3 mediated
How it was run: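 MOLT-4 cells were given test compound for 16 h, then immunoblotted for cleaved and full caspase-3, cleaved and full PARP, and β-actin. Separately, cells (5×10^4/well) were pretreated ±2 μM QVD for 4 h, then given 10 nM compound for 48 h. Read by immunoblot, or by Annexin-V–Alexa Fluor 647 (1:50) plus PI (10 μg/mL) staining for 30 min at room temperature in the dark, then flow cytometry.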

BCL-XL [7] = biological target: T1, BCL-XL (Homo sapiens, UniProt Q07817); assay: BCL-XL degradation in HEK 293T cells by immunoblotting; type: cell-based
T1 sequence (Q07817 whole entry): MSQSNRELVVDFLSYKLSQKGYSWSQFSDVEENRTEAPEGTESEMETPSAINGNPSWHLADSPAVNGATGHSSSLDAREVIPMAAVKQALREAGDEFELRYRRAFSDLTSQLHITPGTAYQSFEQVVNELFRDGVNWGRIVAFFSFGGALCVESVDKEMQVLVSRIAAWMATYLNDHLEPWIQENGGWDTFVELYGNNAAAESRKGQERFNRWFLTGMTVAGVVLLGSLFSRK
How it was run: as §2

BCL-2 [8] = biological target: BCL-2 (Homo sapiens, UniProt P10415); assay: BCL-2 degradation by western blotting in MOLT-4 and RS4; type: cell-based; details: 16 h
Chain of BCL-2 (Homo sapiens, UniProt P10415) (P10415 whole entry): as the sequence (P10415 whole entry) above

BCL-XL [9] = biological target: T1, BCL-XL; assay: BCL-XL degradation in MOLT-4 cells by western blotting; type: cell-based
How it was run: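 MOLT-4 cells were exposed to test compound for 16 h across a concentration range. Other arms: 100 nM time course; 100 nM for 16 h, then washout; and pretreatment with 10 μM VHL-032 or 1 μM MG-132 before 12 h exposure. Lysates were immunoblotted for BCL-XL and β-actin. Band densities were normalised to β-actin. Mean ± SD of three independent experiments in triplicate.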

NCI-H146 cells = assay: Cell viability assay in NCI-H146 cells; type: cell-based; details: BCL-2/BCL-XL dual-dependent cells
How it was run: as §3

BCL-XL [10] = biological target: T1, BCL-XL; assay: BCL-XL protein levels in human platelets by western blotting; type: cell-based; details: 16 h treatment
How it was run: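 Platelets came from purchased human platelet-rich plasma in acid citrate buffer with 1 μM PGE1 and 0.2 units/mL apyrase (final). They were pelleted at 1200 g for 10 min, washed and resuspended in HEPES Tyrode's buffer with the same PGE1/apyrase. Platelets were treated with test compound for 16 h, then immunoblotted for BCL-XL.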

| activity loss (IC50 change) after pre-treatment with VHL-032 (RS4;11 cells) | formation of {BCL-2:compound:VCB} ternary complexes in live cells [4] | effect on BCL-2:Bim interaction (BCL-2:Bim interaction) | formation of ternary complexes with BCL-XL and VCB (BCL-XL with VCB) | formation of ternary complexes with BCL-2 and VCB (BCL-2 with VCB) | BCL-XL degradation (in words) (BCL-XL [9]) | SMILES | IC50 (RS4;11 cells) [nM] | other results |
| --- | --- | --- | --- | --- | --- | --- | --- | --- |
| no significant IC50 value changes | could not | minimal effect | – | – | – | Cc1ncsc1-c1ccc([C@H](C)NC(=O)[C@@H]2C[C@@H](O)CN2C(=O)[C@@H](NC(=O)CCCCCC(=O)N2CCN(CC[C@H](CSc3ccccc3)Nc3ccc(S(=O)(=O)NC(=O)c4ccc(N5CCN(CC6=C(c7ccc(Cl)cc7)CCC(C)(C)C6)CC5)cc4)cc3S(=O)(=O)C(F)(F)F)CC2)C(C)(C)C)cc1 [DT2216] | 212 ± 27.4 | fold more potent than warhead ABT-263 against MOLT-4 (MOLT-4 cells [1]): 4 fold; selectivity for MOLT-4 over human platelets (human platelets): ~ 200 fold; IC50 (MOLT-4 cells [2]): 75.3 ± 9.1 nM; Kd (BCL-2 [3]; Kd BCL-2 w VHL, ternary binding, with GST-VCB): 1.46 ± 0.41 nM; Kd (BCL-2 [3]; Kd BCL-2 w/o VHL, binary binding, without VCB): 2.25 ± 0.33 nM; Kd (BCL-XL [5]; Kd BCL-XL w VHL, ternary binding, with GST-VCB): 2.18 ± 0.51 nM; Kd (BCL-XL [5]; Kd BCL-XL w/o VHL, binary binding, without VCB): 7.58 ± 0.62 nM |
| – | – | – | – | – | – | Cc1ncsc1-c1ccc([C@H](C)NC(=O)[C@@H]2C[C@@H](O)CN2C(=O)[C@@H](NC(=O)CCCCCC(=O)NCC2(C)CCC(c3ccc(Cl)cc3)=C(CN3CCN(c4ccc(C(=O)NS(=O)(=O)c5ccc(N[C@H](CCN6CCOCC6)CSc6ccccc6)c(S(=O)(=O)C(F)(F)F)c5)cc4)CC3)C2)C(C)(C)C)cc1 (stereo partly drawn) [PP2, N^1-((4’-Chloro-4-methyl-6-((4-(4-(((4-(((R)-4-morpholino-1-(phenylthio)butan-2-yl)amino)-3-((trifluoromethyl)sulfonyl)phenyl)sulfonyl)carbamoyl)phenyl)piperazin-1-yl)methyl)-2,3,4,5-tetrahydro-[1,1’-biphenyl]-4-yl)methyl)-N^7-((S)-1-((2S,4R)-4-hydroxy-2-(((S)-1-(4-(4-methylthiazol-5-yl)phenyl)ethyl)carbamoyl)pyrrolidin-1-yl)-3,3-dimethyl-1-oxobutan-2-yl)heptanediamide] | 234 ± 21.6 | – |
| – | able to form | – | – | – | – | Cc1ncsc1-c1ccc([C@H](C)NC(=O)[C@@H]2C[C@@H](O)CN2C(=O)[C@@H](NC(=O)CCCCCCCCC(=O)NCC2(C)CCC(c3ccc(Cl)cc3)=C(CN3CCN(c4ccc(C(=O)NS(=O)(=O)c5ccc(N[C@H](CCN6CCOCC6)CSc6ccccc6)c(S(=O)(=O)C(F)(F)F)c5)cc4)CC3)C2)C(C)(C)C)cc1 (stereo partly drawn) [PP5, N^1-((4’-Chloro-4-methyl-6-((4-(4-(((4-(((R)-4-morpholino-1-(phenylthio)butan-2-yl)amino)-3-((trifluoromethyl)sulfonyl)phenyl)sulfonyl)carbamoyl)phenyl)piperazin-1-yl)methyl)-2,3,4,5-tetrahydro-[1,1’-biphenyl]-4-yl)methyl)-N^10-((S)-1-((2S,4R)-4-hydroxy-2-(((S)-1-(4-(4-methylthiazol-5-yl)phenyl)ethyl)carbamoyl)pyrrolidin-1-yl)-3,3-dimethyl-1-oxobutan-2-yl)decanediamide] | – | – |
| 2.6 fold | able to form | – | can form stable ternary complexes | can form stable ternary complexes | – | Cc1ncsc1-c1ccc([C@H](C)NC(=O)[C@@H]2C[C@@H](O)CN2C(=O)[C@@H](NC(=O)CCCCCCCCC(=O)NC[C@@]2(C)CCC(c3ccc(Cl)cc3)=C(CN3CCN(c4ccc(C(=O)NS(=O)(=O)c5ccc(N[C@H](CCN6CCOCC6)CSc6ccccc6)c(S(=O)(=O)C(F)(F)F)c5)cc4)CC3)C2)C(C)(C)C)cc1 [PZ703a, N^1-(((S)-4’-Chloro-4-methyl-6-((4-(4-(((4-(((R)-4-morpholino-1-(phenylthio)butan-2-yl)amino)-3-((trifluoromethyl)sulfonyl)phenyl)sulfonyl)carbamoyl)phenyl)piperazin-1-yl)methyl)-2,3,4,5-tetrahydro-[1,1’-biphenyl]-4-yl)methyl)-N^10-((S)-1-((2S,4R)-4-hydroxy-2-(((S)-1-(4-(4-methylthiazol-5-yl)phenyl)ethyl)carbamoyl)pyrrolidin-1-yl)-3,3-dimethyl-1-oxobutan-2-yl)decanediamide] | – | – |
| – | able to form | can inhibit BCL-2:Bim interaction | can form stable ternary complexes | can form stable ternary complexes | rapid and durable BCL-XL degradation | Cc1ncsc1-c1ccc([C@H](C)NC(=O)[C@@H]2C[C@@H](O)CN2C(=O)[C@@H](NC(=O)CCCCCCCCC(=O)NC[C@]2(C)CCC(c3ccc(Cl)cc3)=C(CN3CCN(c4ccc(C(=O)NS(=O)(=O)c5ccc(N[C@H](CCN6CCOCC6)CSc6ccccc6)c(S(=O)(=O)C(F)(F)F)c5)cc4)CC3)C2)C(C)(C)C)cc1 [PZ703b, N^1-(((R)-4’-Chloro-4-methyl-6-((4-(4-(((4-(((R)-4-morpholino-1-(phenylthio)butan-2-yl)amino)-3-((trifluoromethyl)sulfonyl)phenyl)sulfonyl)carbamoyl)phenyl)piperazin-1-yl)methyl)-2,3,4,5-tetrahydro-[1,1’-biphenyl]-4-yl)methyl)-N^10-((S)-1-((2S,4R)-4-hydroxy-2-(((S)-1-(4-(4-methylthiazol-5-yl)phenyl)ethyl)carbamoyl)pyrrolidin-1-yl)-3,3-dimethyl-1-oxobutan-2-yl)decanediamide] | – | MCL-1 decrease in HEK 293T cells (MCL-1): no MCL-1 decrease was observed; killing of NCI-H211 cells (NCI-H211 cells): efficiently kill; induction of apoptosis in MOLT-4 cells (MOLT-4 cells [6]): potently induced apoptosis; BCL-XL degradation in HEK 293T cells (BCL-XL [7]): effectively induce BCL-XL degradation; BCL-2 degradation (in words) (BCL-2 [8]): did not observe significant BCL-2 degradation; killing of NCI-H146 cells (NCI-H146 cells): efficiently kill; effect on BCL-XL protein levels in platelets (BCL-XL [10]): did not cause significant changes |
| no significant IC50 value changes | could not | minimal effect | – | – | did not induce BCL-XL degradation | Cc1ncsc1-c1ccc([C@H](C)NC(=O)[C@@H]2C[C@H](O)CN2C(=O)[C@@H](NC(=O)CCCCCCCCC(=O)NC[C@]2(C)CCC(c3ccc(Cl)cc3)=C(CN3CCN(c4ccc(C(=O)NS(=O)(=O)c5ccc(N[C@H](CCN6CCOCC6)CSc6ccccc6)c(S(=O)(=O)C(F)(F)F)c5)cc4)CC3)C2)C(C)(C)C)cc1 [PZ703b-NC] | – | – |
